Experiments:
Neuro2A cells [1] = test: Neurite outgrowth assay; format: cell-based, mouse; conditions: for optimum neuritogenic concentration: average neurite length; for neurite outgrowth promotion compared to no inhibitor (vehicle): differentiated Neuro2A cells, 48 h post-treatment, 10, 1, 0.1, 0.01 μM
Zebrafish = test: Social interaction test in chronic unpredictable stress; format: in vivo, Zebrafish (Danio rerio); conditions: intraperitoneal
How it was run: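 Adult zebrafish were held at 28 ± 2 °C on a 14/10 h light/dark cycle. They then had 7 days of chronic unpredictable stress, two varied stressors daily (restraint, 33/23 °C, isolation, crowding, predator, chasing, alarm pheromone, etc.). Test compound was given at 10, 25 or 50 mg/kg, with fluoxetine 15 mg/kg as reference. Each fish then spent 120 s with an unfamiliar pink zebrafish target. Video was scored manually for latency, interaction time and freezing; n = 15.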

Neuro2A cells [2] = test: Immunoblot of acetylated H3, H4 and tubulin in Neuro2A cells; format: cell-based, mouse; conditions: 1 μM, compared to vehicle
How it was run: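 Neuro2A cells were exposed to compound or vehicle and harvested in Laemmli buffer; protein was assayed by amido black. Equal protein went on 12% SDS-PAGE, then PVDF transfer. Primaries ran overnight at 4 °C and secondaries 2 h at room temperature, with chemiluminescent detection. Acetylated H3, H4 and tubulin were quantified and compared with vehicle by Student's t-test.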

[3] = BBB crossing: TLC detection in Zebrafish brain extract; format: in vivo; conditions: 25 mg/kg, intraperitoneal injection
How it was run: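 Adult zebrafish were dosed with 25 mg/kg test compound or DMSO vehicle. Fish were anaesthetised on ice, and the whole brain was removed and freeze-dried in liquid nitrogen. Brains were ground in HPLC-grade ethyl acetate, sonicated, centrifuged (10 000 rpm, 20 min) and left 20 min to separate the extract. Compound in the extract was detected by TLC.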

Neuro2A cells [4] = test: Cell viability assay; format: cell-based, mouse; conditions: 10 μM, 72 h, MTT assay
How it was run: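 Neuro2A cells were kept in DMEM/10% FBS with supplements at 37 °C, 5% CO2, and seeded at 10 000 cells/cm2. After 24 h they were differentiated in 1% FBS and exposed to compounds (10, 1.0, 0.1 μM) for 72 h. MTT was added for 2 h at 37 °C, formazan was dissolved in DMSO and absorbance read at 562 nm. Viability is given relative to vehicle.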

[5] = tested on: HDAC8 (class I), HDAC4 (class IIa), HDAC6 (class IIb); test: HDACi selectivity assay; format: biochemical, Human; conditions: enzymes immunoprecipitated from HeLA cells; 10, 1, 0.1, 0.01, 0.001 μM
[6] = compound 5 at 50 mg dose, vs vehicle-treated group

Structure (SMILES)	neurite growth activity and viability above the optimum neuritogenic concentration (Neuro2A cells [1]; Neuro2A cells)	optimum neuritogenic concentration (Neuro2A cells [1]; Neuro2A cells) [µM]	neurite outgrowth promotion compared to no inhibitor (vehicle) (Neuro2A cells [1])	also measured
O=C(CCCCc1ccc2c(c1)c1ccccc1n2CC(=O)NO)NO [Compound 8, N-hydroxy-5-(9-(2-(hydroxyamino)-2-oxoethyl)-9H-carbazol-3-yl)pentanamide]	reduced neurite growth activity and viability	0.1	significantly more neurite outgrowth promotion	
O=C(CCCCC(=NO)n1c2ccccc2c2ccccc21)NO [Compound 11, 6-(9H-Carbazol-9-yl)-N-hydroxy-6-(hydroxyimino)hexanamide]	reduced neurite growth activity and viability	0.1	significantly more neurite outgrowth promotion	
CN1CCc2c(c3ccccc3n2Cc2ccc(C(=O)NO)cc2)C1 [tubastatin-A, reference compound]	reduced neurite growth activity and viability	10	significantly more neurite outgrowth promotion	
CNCCC(Oc1ccc(C(F)(F)F)cc1)c1ccccc1 (stereo not drawn) [fluoxetine, reference compound]				freezing duration (social interaction test) (Zebrafish; compound 5 (10, 25, 50 mg/kg tested), fluoxetine 15 mg/kg): trend of decreased freezing duration
O=C(CCCCCCCc1ccc2[nH]c3ccccc3c2c1)NO [Compound 5, 8-(9H-Carbazol-3-yl)-N-hydroxyoctanamide]	reduced neurite growth activity and viability	1	significantly more neurite outgrowth promotion	acetylated H3 (Neuro2A cells [2]): significant increase; acetylated H4 (Neuro2A cells [2]): significant increase; acetylated tubulin (Neuro2A cells [2]): significant increase; crossing of the blood-brain barrier (detection in brain extract by TLC) [3]: crossing the BBB; cell viability (cytotoxicity) (Neuro2A cells [4]): does not show any observable toxicity; neurite outgrowth compared to vorinostat and tubastatin-A (Neuro2A cells [1]; Neuro2A cells, at optimum neuritogenic concentrations): remarkably more neurite outgrowth; HDAC class selectivity [5]: selectivity for class II (class IIa-HDAC4 and class IIb- HDAC6) over class I (HDAC8); latency to social interaction (Zebrafish; [6]): not at 50 mg dose; total time spent in interaction zone (Zebrafish; [6]): not at 50 mg dose
O=C(CCCCCCC(=O)Nc1ccccc1)NO [vorinostat, suberoylanilide hydroxamic acid, reference compound]	reduced neurite growth activity and viability	1		
O=C(CCCCCCC(=NO)c1ccc2c(c1)c1ccccc1n2Cc1ccccc1)NO [Compound 7, 8-(9-Benzyl-9H-carbazol-3-yl)-N-hydroxy-8-(hydroxyimino)octanamide]	reduced neurite growth activity and viability	0.1	significantly more neurite outgrowth promotion	
O=C(CCCC(=NO)n1c2ccccc2c2ccccc21)NO [Compound 10, 5-(9H-Carbazol-9-yl)-N-hydroxy-5-(hydroxyimino)pentanamide]	reduced neurite growth activity and viability	0.1	significantly more neurite outgrowth promotion	
O=C(CCCCC(=NO)c1ccc2c(c1)c1ccccc1n2Cc1ccccc1)NO [Compound 6, 6-(9-Benzyl-9H-carbazol-3-yl)-N-hydroxy-6-(hydroxyimino)hexanamide]	reduced neurite growth activity and viability	0.01	significantly more neurite outgrowth promotion	
O=C(CCCCCc1ccc2c(c1)c1ccccc1n2Cc1ccccc1)NO [Compound 4, 6-(9-Benzyl-9H-carbazol-3-yl)-N-hydroxyhexanamide]	reduced neurite growth activity and viability	0.1	significantly more neurite outgrowth promotion	

From article PMC6811854 (ACS Omega, 2019)
